# Results from ChEMBL document CHEMBL1806428, “Design and synthesis of spiro derivatives of parthenin as novel anti-cancer agents” (Eur J Med Chem, 2011).
# Values joined by “and” are separate entries in the source; they are usually repeats but may differ in a detail not shown here. Identical values can stand only once.
# What was measured:
# SW-620 = assay: Cytotoxicity against human SW620 cells assessed as cell growth after 48 hrs by sulforhodamine B assay; assay type: functional, cell-based
# In short: (§1)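 Log-phase cells seeded at 10^4/well and allowed to attach for 24 h at 37 °C, 5% CO2. Exposed for 48 h to 0.1–100 (1:10 serial dilutions), four replicate wells per condition. Fixed with cold 50% TCA for 1 h at 4 °C, stained with sulforhodamine B, dye dissolved in Tris, OD read at 540 nm. Blank-subtracted growth expressed relative to untreated cells (100%); IC50 reported.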
# DU-145 = assay: Cytotoxicity against human DU145 cells assessed as cell growth after 48 hrs by sulforhodamine B assay; assay type: functional, cell-based; in short: as §1
# PC-3 = assay: Cytotoxicity against human PC3 cells assessed as cell growth after 48 hrs by sulforhodamine B assay; assay type: functional, cell-based; in short: as §1
# [1] = Partition coefficient, log P of the compound; assay type: physicochemical; details: octanol/water
SMILES,"IC50 (SW-620; Homo sapiens, SW-620, 48 h) [µM]",IC50 (SW-620; sw-620) [µM],"IC50 (DU-145; Homo sapiens, DU-145, 48 h) [µM]",IC50 (DU-145; du-145) [µM],"IC50 (PC-3; Homo sapiens, PC-3, 48 h) [µM]",IC50 (PC-3; pc-3),logP [1]
C[C@H]1CC[C@@H]2[C@@H](OC(=O)[C@]23CC(c2ccccc2)N(c2ccccc2)O3)[C@]2(C)C(=O)C=C[C@@]12O (some centres undefined),5.3,6,5.6,6.5,5.7,9 µM,–
COc1cccc(C2C[C@@]3(ON2c2ccccc2)C(=O)O[C@@H]2[C@H]3CC[C@H](C)[C@]3(O)C=CC(=O)[C@@]23C)c1 (mixture of isomers),–,–,–,–,–,–,3.25
C[C@H]1CC[C@@H]2[C@@H](OC(=O)[C@]23CC(c2cccc(F)c2)N(c2ccccc2)O3)[C@]2(C)C(=O)C=C[C@@]12O (some centres undefined),4.8,5.1,5,8.1,4.8,9 µM,–
C[C@H]1CC[C@@H]2[C@@H](OC(=O)[C@]23CC(c2ccc([N+](=O)[O-])cc2)N(c2ccccc2)O3)[C@]2(C)C(=O)C=C[C@@]12O (some centres undefined),5.7,5.1,5.6,6,8.4,9.3 µM,–
C[C@H]1CC[C@@H]2[C@@H](OC(=O)[C@]23CC(c2c(F)c(F)c(F)c(F)c2F)N(c2ccccc2)O3)[C@]2(C)C(=O)C=C[C@@]12O (mixture of isomers),–,–,–,–,–,–,3.72
COc1ccc(C2C[C@@]3(ON2c2ccccc2)C(=O)O[C@@H]2[C@H]3CC[C@H](C)[C@]3(O)C=CC(=O)[C@@]23C)cc1Br (some centres undefined),6.8,9,6.3,5.4,5.7,8.1 µM,–
COc1cccc(C2C[C@@]3(ON2c2ccccc2)C(=O)O[C@@H]2[C@H]3CC[C@H](C)[C@]3(O)C=CC(=O)[C@@]23C)c1 (some centres undefined),7.5,6.6,10,11,12,9 µM,–
C[C@H]1CC[C@@H]2[C@@H](OC(=O)[C@]23CC(c2ccccc2F)N(c2ccccc2)O3)[C@]2(C)C(=O)C=C[C@@]12O (some centres undefined),9,10.2,4.1,6,2.7,2.5 µM,–
C[C@H]1CC[C@@H]2[C@@H](OC(=O)[C@]23CC(c2ccccc2)N(c2ccccc2)O3)[C@]2(C)C(=O)C=C[C@@]12O (mixture of isomers),–,–,–,–,–,–,3.19
C[C@H]1CC[C@@H]2[C@@H](OC(=O)[C@]23CC(c2ccccc2Cl)N(c2ccccc2)O3)[C@]2(C)C(=O)C=C[C@@]12O (some centres undefined),5.5,9.2,6,4.1,3.5,6.3 µM,–
C[C@H]1CC[C@@H]2[C@@H](OC(=O)[C@]23CC(c2ccc(C#N)cc2)N(c2ccccc2)O3)[C@]2(C)C(=O)C=C[C@@]12O (mixture of isomers),–,–,–,–,–,–,2.94
C[C@H]1CC[C@@H]2[C@@H](OC(=O)[C@]23CC(c2c(Cl)cccc2Cl)N(c2ccccc2)O3)[C@]2(C)C(=O)C=C[C@@]12O (mixture of isomers),–,–,–,–,–,–,4.45
C[C@H]1CC[C@@H]2[C@@H](OC(=O)[C@]23CC(c2ccc(F)cc2)N(c2ccccc2)O3)[C@]2(C)C(=O)C=C[C@@]12O (some centres undefined),7.3,6,6.4,5,–,5.7 µM and 12 µM,–
C[C@H]1CC[C@@H]2[C@@H](OC(=O)[C@]23CC(c2ccc(Cl)cc2)N(c2ccccc2)O3)[C@]2(C)C(=O)C=C[C@@]12O (some centres undefined),7.5,5.1,7,6,7.8,12 µM,–
COc1ccc(C2C[C@@]3(ON2c2ccccc2)C(=O)O[C@@H]2[C@H]3CC[C@H](C)[C@]3(O)C=CC(=O)[C@@]23C)cc1 (some centres undefined),7.3,4.2,6.4,7.1,5.7,6 µM,–
C[C@H]1CC[C@@H]2[C@@H](OC(=O)[C@]23CC(c2cccc(F)c2)N(c2ccccc2)O3)[C@]2(C)C(=O)C=C[C@@]12O (mixture of isomers),–,–,–,–,–,–,3.35

SMILES,"IC50 (SW-620; Homo sapiens, SW-620, 48 h) [µM]",IC50 (SW-620; sw-620) [µM],"IC50 (DU-145; Homo sapiens, DU-145, 48 h) [µM]",IC50 (DU-145; du-145) [µM],"IC50 (PC-3; Homo sapiens, PC-3, 48 h) [µM]",IC50 (PC-3; pc-3),logP [1]
Cc1ccc(C2C[C@@]3(ON2c2ccccc2)C(=O)O[C@@H]2[C@H]3CC[C@H](C)[C@]3(O)C=CC(=O)[C@@]23C)cc1 (mixture of isomers),–,–,–,–,–,–,3.64
Cc1ccc(C2C[C@@]3(ON2c2ccccc2)C(=O)O[C@@H]2[C@H]3CC[C@H](C)[C@]3(O)C=CC(=O)[C@@]23C)cc1 (some centres undefined),8.7,9,8.1,6.3,8.5,9.1 µM,–
Cc1ccccc1C1C[C@@]2(ON1c1ccccc1)C(=O)O[C@@H]1[C@H]2CC[C@H](C)[C@]2(O)C=CC(=O)[C@@]12C (mixture of isomers),–,–,–,–,–,–,3.64
Cc1ccccc1C1C[C@@]2(ON1c1ccccc1)C(=O)O[C@@H]1[C@H]2CC[C@H](C)[C@]2(O)C=CC(=O)[C@@]12C (some centres undefined),12,9,4.5,5.1,15,–,–
C[C@H]1CC[C@@H]2[C@@H](OC(=O)[C@]23CC(c2ccccc2Cl)N(c2ccccc2)O3)[C@]2(C)C(=O)C=C[C@@]12O (mixture of isomers),–,–,–,–,–,–,3.87
C[C@H]1CC[C@@H]2[C@@H](OC(=O)[C@]23CC(c2c(F)cccc2F)N(c2ccccc2)O3)[C@]2(C)C(=O)C=C[C@@]12O (some centres undefined),5,7.2,12,9,2.5,2.3 µM,–
C[C@H]1CC[C@@H]2[C@@H](OC(=O)[C@]23CC(c2cccc(Cl)c2)N(c2ccccc2)O3)[C@]2(C)C(=O)C=C[C@@]12O (mixture of isomers),–,–,–,–,–,–,3.87
C[C@H]1CC[C@@H]2[C@@H](OC(=O)[C@]23CC(c2ccc(C#N)cc2)N(c2ccccc2)O3)[C@]2(C)C(=O)C=C[C@@]12O (some centres undefined),4.8,5,5,7,4.8,9.1 µM,–
C[C@H]1CC[C@@H]2[C@@H](OC(=O)[C@]23CC(c2ccc(Br)cc2)N(c2ccccc2)O3)[C@]2(C)C(=O)C=C[C@@]12O (some centres undefined),6.7,8.1,5.3,4.2,–,5.8 µM and 2.3 µM,–
C[C@H]1CC[C@@H]2[C@@H](OC(=O)[C@]23CC(c2c(Cl)cccc2Cl)N(c2ccccc2)O3)[C@]2(C)C(=O)C=C[C@@]12O (some centres undefined),3,5,9,6.3,2.4,4.2 µM,–
C[C@H]1CC[C@@H]2[C@@H](OC(=O)[C@]23CC(c2ccc(Cl)cc2)N(c2ccccc2)O3)[C@]2(C)C(=O)C=C[C@@]12O (mixture of isomers),–,–,–,–,–,–,3.87
COc1ccc(C2C[C@@]3(ON2c2ccccc2)C(=O)O[C@@H]2[C@H]3CC[C@H](C)[C@]3(O)C=CC(=O)[C@@]23C)cc1Br (mixture of isomers),–,–,–,–,–,–,3.98
C[C@H]1CC[C@@H]2[C@@H](OC(=O)[C@]23CC(c2c(F)c(F)c(F)c(F)c2F)N(c2ccccc2)O3)[C@]2(C)C(=O)C=C[C@@]12O (some centres undefined),3,5.5,9.3,6.1,5.6,5 µM,–
C[C@H]1CC[C@@H]2[C@@H](OC(=O)[C@]23CC(c2cccc(Cl)c2)N(c2ccccc2)O3)[C@]2(C)C(=O)C=C[C@@]12O (some centres undefined),6.1,10.5,7.4,6,8.2,12 µM,–
COc1ccc(C2C[C@@]3(ON2c2ccccc2)C(=O)O[C@@H]2[C@H]3CC[C@H](C)[C@]3(O)C=CC(=O)[C@@]23C)cc1 (mixture of isomers),–,–,–,–,–,–,3.25
C[C@H]1CC[C@@H]2[C@@H](OC(=O)[C@]23CC(c2ccccc2F)N(c2ccccc2)O3)[C@]2(C)C(=O)C=C[C@@]12O (mixture of isomers),–,–,–,–,–,–,3.35
